Compound activity from PubChem.
HIF activator: HIF pathway transcriptional activators, primary screen, cell-based, U2OS HRE-luciferase, luminescence | U2OS HRE-luciferase reporter; normalized: DMSO 0%, desferrioxamine 100% | activation, % at 7.5 µM (by protocol) | 300,000 compounds, 0.32% hits;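 active means mean activation of at least 10% of the iron chelator positive control signal, with at least half of replicates also reaching 10%; inconclusive means mean and replicate majority disagree about reaching 10%; inactive means mean and most replicates under 10%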
HSF-1 act: HSF-1 activators, primary screen, NIH3T3-HGL cells, MG132 stress, luminescence, single point; NIH3T3-HGL HSF-1 luciferase reporter, 8 h; 100% = twice DMSO control signal; activation, % at 9 µM; 300,000 compounds, 1.7% hits;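 active means mean replicate activation of at least 50% with a set share of replicates each reaching 50%; inconclusive means only one of those two conditions met; inactive means mean below 50% and too few replicates reaching it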;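 further: 0% = median of the neutral control wells and 100% = twice that signal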
T cruzi inh: inhibitors of intracellular T. cruzi growth, primary screen, luminescence, NIH3T3 host cells | 300,000 compounds, 1.4% hits | T. cruzi beta-gal in NIH3T3, 90 h | inhibition, % (no concentration beside the values) | AID 1885, 2009;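 active means mean inhibition across valid replicates above about 55%, limit read from the data; inconclusive means mean below that limit but half or more replicates reach it; inactive means mean below it, under half of replicates reach it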;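 further: signal also drops with host cell toxicity which is not excluded here; 0% = plate median of DMSO wells and 100% = zero luminescence signal; higher percent means less beta-gal luminescence so fewer parasites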
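Assay system: NIH/3T3 fibroblasts plus reporter T. cruzi. Amount: NIH/3T3 cells, 5,000 per well. Buffer or medium: DMEM, 2% fetal bovine serum. Doses: compound pinned at 50 nL/well, DMSO. Schedule: ≥90 h infection period, 3 h prior cell attachment. Signal: luminescent β-galactosidase signal after 60 min lysis. Read-out: parasite load inhibition, %.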
Calb FLC: C. albicans growth inhibition with fluconazole, primary screen, CaCi-2 strain, Alamar Blue fluorescence; C. albicans CaCi-2 (fluconazole-resistant clinical isolate) + fluconazole, 48 h; growth inhibition, % (concentration not given with the values); 300,000 compounds, 0.57% hits; AID 1979, 2009;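 active means growth inhibition above about 58% in most replicates, limit read from the data, passing the limit was not always enough; inconclusive means exactly half the replicates above a set limit; inactive means most replicates below a set limit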;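 further: all wells also contain fluconazole at 8 µg/ml as a sub-toxic cotreatment; 0% = median of DMSO wells and 100% = median of geldanamycin control wells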
HSF1 inhib: HSF1 inhibitors in luciferase reporter cells, primary screen, cell-based, NIH3T3, luminescence; activity change, negative = inhibition, % at 7.5 µM (by protocol); NIH3T3-HGL HSE-luciferase, MG132-induced, luminescence 8 h; active compounds read low; 300,000 compounds, 0.77% hits;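 active means more than half of replicate wells show activity change below -50%, luminescence cut by over half; inconclusive means some wells, but at most half, below -50%; inactive means no replicate well below -50%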;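 further: luciferase reports HSF-1 transcriptional activity via heat shock element; 0% = median of DMSO wells and -100% = zero luminescence signal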
* hit, by the source's call; u = inconclusive; x = not tested or not shown. The list is not random: actives were taken first. Their share in the collection is about 4.4%.

SMILES	HIF activator	HSF-1 act	T cruzi inh	Calb FLC	HSF1 inhib
Nc1c(N(CCC2=CCCCC2)C(=O)c2ccc([N+](=O)[O-])o2)c(=O)[nH]c(=O)n1Cc1ccccc1	-25	10	66*	-2	16
CCOC(=O)CN(C)Cc1cn[nH]c1-c1ccc2cc(OC)ccc2c1	1	18	-6	-2	16
CC(=O)Nc1ccc(NC(=O)C(=O)N/N=C/c2cccnc2)cc1	0	2	-16	0	-2
O=C(Nc1nnc(-c2cccs2)o1)c1cccc(F)c1	0	-26	26	87*	-11
Cc1ccc(NC(=O)c2ccc(Nc3c([N+](=O)[O-])cc([N+](=O)[O-])cc3[N+](=O)[O-])cc2)cc1	2	-72	59*	9	-71*
COc1ccccc1NC(=O)C1CC(O)CN1C(=O)Oc1ccccc1 (stereo not drawn)	0	9	-4	2	2
O=C(NCCN1CCOCC1)c1sc2cc(Cl)ccc2c1Cl	1	12	20	5	3
COc1cc(C(=O)NNC(=O)c2cc(C)[nH]n2)cc(OC)c1OC	-1	0	2	-13	-12
Cc1ccccc1-n1c(=O)c(C#N)cc2c(=O)n3ccccc3nc21	-1	17	-17	54*	2
CCC(C)(C)NC(=O)C(c1ccncc1)N(C(=O)c1sc(C)nc1C)c1ccc(F)cc1 (stereo not drawn)	1	-51	0	-13	-38
COc1cc(OC)cc(C(=O)NNC(=O)c2cc3ccccc3cc2O)c1	0	2	-1	81*	1
CCCCCCCn1c2c(c(=N)c3c1CCC3)CCCC2	0	7	59*	94*	13
CCC(Cc1ccccc1)NC(=O)C1CCN(c2nn3c(=O)cc(C)nc3s2)CC1 (stereo not drawn)	0	9	7	-5	1
CCOC(=O)C1=C(C)Nc2nc3ccccc3n2C1c1ccncc1 (stereo not drawn)	0	80*	11	8	41
COc1ccc(-c2csc(-n3cccn3)n2)cc1	3	61*	-2	-23	29
NCCc1nnc(SCc2ccc(F)cc2)o1	-1	64*	-17	4	40
c1ccc(Cc2nnc(-c3ccccc3)o2)cc1	9.7*	29	-17	-9	20
COc1ccc(N/C=C2/Sc3ccccc3NC2=O)cc1	1	24	68*	-6	5
Cc1ccc(C(=O)NCC(=O)OCC(=O)NCCc2ccccc2)s1	-1	5	-5	7	-8
CCn1c(SCC(=O)Nc2nncs2)nnc1-c1ccco1	34*	4	11	-5	-7
CC1CCCCC1NC(=O)CSc1nncn1N (stereo not drawn)	0	3	-25	-17	-7
CC1=C(C(=O)c2ccccc2)C(c2cn(-c3ccccc3)nc2-c2ccc(Cl)cc2)NC(=S)N1 (stereo not drawn)	0	27	60*	-10	7
CCN(CC)CCCNC(=O)c1cc2c(Cl)nc3ccccc3c2s1	0	42	50	-16	7
COc1cccc2cc(C(=O)OC3CCN(C)CC3)c(=O)oc12	0	-74	-7	-7	-68*
CCOP(=O)(OCC)c1nc(-c2cccc3ccccc23)oc1NCc1ccc(OC)cc1	0	10	57*	-5	12
SMILES	HIF activator	HSF-1 act	T cruzi inh	Calb FLC	HSF1 inhib
Cc1sc2ncn(CC(=O)Nc3ccccc3F)c(=O)c2c1-c1ccccc1	0	-4	7	-1	-2
O=C(NCc1nnc(SCc2ccccc2)n1-c1ccccc1)C12CC3CC(CC(C3)C1)C2	0	90*	41	-48	35
CNc1ccc(/C=C2\COc3ccccc3C2=O)cc1[N+](=O)[O-]	1	39	11	7	30
Nc1cc(-c2ccco2)no1	0	72*	-30	-4	37
O=C(/C=C/c1ccc(Br)o1)NCCCN1CCOCC1	1	-68	4	20	-66*
COc1ccc(OC)c(NC(=O)COC(=O)/C=C/c2ccc(Cl)cc2)c1	0	8	-2	-5	6
CC1CCN(c2ccc3nnc(CCC(=O)NCCCOC(C)C)n3n2)CC1	0	14	0	4	0
COc1ccccc1CCNC(=O)CCn1nc(C)c2c(C)n(-c3ccccc3)nc2c1=O	0	1	11	-27	3
Cc1nn(Cc2noc(C(=O)NCc3ccccn3)n2)c(C)c1Br	0	-4	-11	2	-4
CCN(CC)CCn1c(=N)n(CCOc2ccccc2)c2ccccc21	-1	30	69*	-4	-1
Cc1ccc(S(=O)(=O)c2c(N)n(/N=C/c3ccco3)c3nc4ccccc4nc23)cc1C	0	29	46	-10	9
Cn1ncc(Cl)c1C(=O)N1CCOCC1	0	15	-6	-8	-6
CC(C)N(Cc1nc(-c2ccc(Cl)cc2)no1)C(=O)CN(C)S(=O)(=O)c1ccc(Cl)cc1	-1	85*	56*	-17	38
Cc1ccnc(NC(=O)c2sc3cc(Cl)ccc3c2Cl)c1	3	54*	14	1	6
CN(C)S(=O)(=O)c1cccc(COC(=O)Cc2c(F)cccc2Cl)c1	-1	10	6	15	-3
Cc1cc(C)c2c(=O)c(C#N)coc2c1	0	19	-1	-11	4
CC(NC(=O)CN(C)Cc1nc2ccccc2c(=O)[nH]1)c1ccccc1 (stereo not drawn)	0	24	-6	-5	0
N=c1ccn(Cc2ccc(Cl)cc2Cl)cc1	0	-7	19	-2	-4
CCOc1ccc(-n2cc(C(=O)Nc3cccc(Cl)c3)c3cc(OC)c(OC)cc3c2=O)cc1	-1	-11	64*	40	3
Cc1ccc(C(=O)NC(=S)Nc2cccnc2Cl)cc1	2	65*	-4	5	33
CC(C)(C)c1ccc(C(=O)CC(Sc2ccc(Cl)cc2)C(=O)O)cc1 (stereo not drawn)	1	56*	60*	0	57
Cc1ccc(-c2ccc(=O)n(CC(=O)NCCN3CCCCC3C)n2)cc1 (stereo not drawn)	0	x	-20	-1	x
COCC1CCCCN1Cc1cn[nH]c1-c1ccc2cc(OC)ccc2c1 (stereo not drawn)	0	15	70*	-7	8
COc1ccc(Br)cc1S(=O)(=O)Nc1ncccc1C	0	-90	-4	14	-88*
Cc1c(/C(O)=C2/C(=O)C(=O)N(Cc3cccnc3)C2c2ccccn2)cnn1-c1ccccc1 (stereo not drawn)	-2	-80	-1	-11	-76*
COC(=O)C(CCCN1C(=O)c2ccccc2C1=O)(NC(C)=O)c1nn[nH]n1 (stereo not drawn)	0	-8	-9	19	0
